≈ marks a conversion by molar mass, not a printed value. Calls of active or inactive are those of the source. No cut-off for these calls is given here.
Key:
Type in all cases: functional
[1] = test system: Enterococcus faecalis; assay: Antibacterial activity against Enterococcus faecalis ATCC 19433 after 18 to 24 hrs by liquid broth method
How it was run: (§1)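 Serial two-fold dilution in liquid broth in 96-well plates. Compounds were added from DMSO stock solutions to give final levels of 1024, 512, 256, 128, 64, 32, 16, 8, 4 and 2 (unit as printed unclear). Plates were incubated at 37 °C for 18–24 h.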

[2] = test system: Staphylococcus aureus; assay: Antibacterial activity against Staphylococcus aureus ATCC 12600 after 18 to 24 hrs by liquid broth method; how it was run: as §1
[3] = test system: Staphylococcus epidermidis; assay: Antibacterial activity against Staphylococcus epidermidis ATCC 14990 after 18 to 24 hrs by liquid broth method; how it was run: as §1
[4] = test system: Bacillus subtilis; assay: Antibacterial activity against Bacillus subtilis ATCC 6633 after 18 to 24 hrs by liquid broth method; how it was run: as §1
[5] = test system: Acinetobacter baumannii; assay: Antibacterial activity against Acinetobacter baumannii ATCC 19606 after 18 to 24 hrs by liquid broth method; details: ATCC 19606 = CIP 70.34 = JCM 6841; how it was run: as §1
[6] = test system: Citrobacter freundii; assay: Antibacterial activity against Citrobacter freundii ATCC 8090 after 18 to 24 hrs by liquid broth method; how it was run: as §1
[7] = test system: Pseudomonas aeruginosa; assay: Antibacterial activity against Pseudomonas aeruginosa ATCC 9027 after 18 to 24 hrs by liquid broth method; how it was run: as §1

| MIC [1] | MIC [2] | MIC [3] | MIC [4] | MIC [5] | MIC [6] | MIC [7] | Structure (SMILES) |
| --- | --- | --- | --- | --- | --- | --- | --- |
| inactive | 1020 µg/mL (≈ 2790 µM) | 512 µg/mL (≈ 1400 µM) | 1020 µg/mL (≈ 2790 µM) | 128 µg/mL (≈ 349 µM) | 1020 µg/mL (≈ 2790 µM) | inactive | Nn1c(-c2ccc(S(=O)(=O)c3ccc(Cl)cc3)cc2)n[nH]c1=S |
| inactive | 1020 µg/mL (≈ 2210 µM) | inactive | 64 µg/mL (≈ 138 µM) | 512 µg/mL (≈ 1100 µM) | inactive | > 1020 µg/mL | CN(C)c1ccc(/C=N/n2c(-c3ccc(S(=O)(=O)c4ccccc4)cc3)n[nH]c2=S)cc1 |
| inactive | 128 µg/mL (≈ 284 µM) | inactive | 128 µg/mL (≈ 284 µM) | 256 µg/mL (≈ 568 µM) | inactive | 512 µg/mL (≈ 1140 µM) | COc1ccccc1/C=N/n1c(-c2ccc(S(=O)(=O)c3ccccc3)cc2)n[nH]c1=S |
| 1020 µg/mL (≈ 2230 µM) | inactive | > 1020 µg/mL | > 1020 µg/mL | > 1020 µg/mL | 512 µg/mL (≈ 1120 µM) | > 1020 µg/mL | CCCn1c(-c2ccc(S(=O)(=O)c3ccccc3)cc2)nn(CN2CCOCC2)c1=S |
| 1020 µg/mL (≈ 2080 µM) | inactive | inactive | > 1020 µg/mL | > 1020 µg/mL | 256 µg/mL (≈ 519 µM) | > 1020 µg/mL | CCCn1c(-c2ccc(S(=O)(=O)c3ccc(Cl)cc3)cc2)nn(CN2CCOCC2)c1=S |
| inactive | 1020 µg/mL (≈ 2250 µM) | 1020 µg/mL (≈ 2250 µM) | inactive | 512 µg/mL (≈ 1130 µM) | inactive | 512 µg/mL (≈ 1130 µM) | O=S(=O)(c1ccc(Cl)cc1)c1ccc(-c2n[nH]c(=S)n2/N=C/c2ccccc2)cc1 |
| 512 µg/mL (≈ 953 µM) | inactive | inactive | > 1020 µg/mL | > 1020 µg/mL | 256 µg/mL (≈ 476 µM) | > 1020 µg/mL | CCCn1c(-c2ccc(S(=O)(=O)c3ccc(Br)cc3)cc2)nn(CN2CCOCC2)c1=S |
| inactive | 256 µg/mL (≈ 550 µM) | inactive | 512 µg/mL (≈ 1100 µM) | 1020 µg/mL (≈ 2200 µM) | inactive | 512 µg/mL (≈ 1100 µM) | O=[N+]([O-])c1cccc(/C=N/n2c(-c3ccc(S(=O)(=O)c4ccccc4)cc3)n[nH]c2=S)c1 |
| 512 µg/mL (≈ 1000 µM) | 512 µg/mL (≈ 1000 µM) | inactive | 1020 µg/mL (≈ 2010 µM) | 512 µg/mL (≈ 1000 µM) | > 1020 µg/mL | 512 µg/mL (≈ 1000 µM) | O=S(=O)(c1ccccc1)c1ccc(-c2nn(CN3CCOCC3)c(=S)n2/N=C/c2ccco2)cc1 |
| > 1020 µg/mL | 256 µg/mL (≈ 584 µM) | inactive | 1020 µg/mL (≈ 2340 µM) | 1020 µg/mL (≈ 2340 µM) | 256 µg/mL (≈ 584 µM) | inactive | CCCn1c(S)nnc1-c1ccc(S(=O)(=O)c2ccc(Br)cc2)cc1 |
| > 1020 µg/mL | 1020 µg/mL (≈ 1820 µM) | inactive | 512 µg/mL (≈ 910 µM) | 1020 µg/mL (≈ 1820 µM) | inactive | > 1020 µg/mL | CN(C)c1ccc(/C=N/n2c(-c3ccc(S(=O)(=O)c4ccccc4)cc3)nn(CN3CCOCC3)c2=S)cc1 |
| > 1020 µg/mL | > 1020 µg/mL | > 1020 µg/mL | > 1020 µg/mL | > 1020 µg/mL | > 1020 µg/mL | > 1020 µg/mL | CCCn1c(S)nnc1-c1ccc(S(=O)(=O)c2ccccc2)cc1 |
| > 1020 µg/mL | 512 µg/mL (≈ 931 µM) | inactive | 512 µg/mL (≈ 931 µM) | 512 µg/mL (≈ 931 µM) | inactive | > 1020 µg/mL | COc1ccccc1/C=N/n1c(-c2ccc(S(=O)(=O)c3ccccc3)cc2)nn(CN2CCOCC2)c1=S |
| inactive | 512 µg/mL (≈ 1220 µM) | > 1020 µg/mL | inactive | > 1020 µg/mL | inactive | 1020 µg/mL (≈ 2440 µM) | O=S(=O)(c1ccccc1)c1ccc(-c2n[nH]c(=S)n2/N=C/c2ccccc2)cc1 |
| 1020 µg/mL (≈ 1970 µM) | 512 µg/mL (≈ 985 µM) | inactive | 512 µg/mL (≈ 985 µM) | > 1020 µg/mL | > 1020 µg/mL | > 1020 µg/mL | O=S(=O)(c1ccccc1)c1ccc(-c2nn(CN3CCOCC3)c(=S)n2/N=C/c2ccccc2)cc1 |
| 512 µg/mL (≈ 924 µM) | 1020 µg/mL (≈ 1850 µM) | inactive | inactive | 1020 µg/mL (≈ 1850 µM) | inactive | 1020 µg/mL (≈ 1850 µM) | O=S(=O)(c1ccc(Cl)cc1)c1ccc(-c2nn(CN3CCOCC3)c(=S)n2/N=C/c2ccccc2)cc1 |
| 1020 µg/mL (≈ 1810 µM) | 512 µg/mL (≈ 907 µM) | inactive | 1020 µg/mL (≈ 1810 µM) | 512 µg/mL (≈ 907 µM) | inactive | 1020 µg/mL (≈ 1810 µM) | O=[N+]([O-])c1cccc(/C=N/n2c(-c3ccc(S(=O)(=O)c4ccccc4)cc3)nn(CN3CCOCC3)c2=S)c1 |
| > 1020 µg/mL | 512 µg/mL (≈ 1540 µM) | 128 µg/mL (≈ 385 µM) | 1020 µg/mL (≈ 3080 µM) | 512 µg/mL (≈ 1540 µM) | > 1020 µg/mL | > 1020 µg/mL | Nn1c(-c2ccc(S(=O)(=O)c3ccccc3)cc2)n[nH]c1=S |
| inactive | 512 µg/mL (≈ 1250 µM) | inactive | inactive | 128 µg/mL (≈ 312 µM) | inactive | 256 µg/mL (≈ 624 µM) | O=S(=O)(c1ccccc1)c1ccc(-c2n[nH]c(=S)n2/N=C/c2ccco2)cc1 |
| > 1020 µg/mL | 512 µg/mL (≈ 1300 µM) | inactive | 1020 µg/mL (≈ 2600 µM) | > 1020 µg/mL | 512 µg/mL (≈ 1300 µM) | inactive | CCCn1c(S)nnc1-c1ccc(S(=O)(=O)c2ccc(Cl)cc2)cc1 |

| Structure (SMILES) | MIC [1] | MIC [2] | MIC [3] | MIC [4] | MIC [5] | MIC [6] | MIC [7] |
| --- | --- | --- | --- | --- | --- | --- | --- |
| O=C(N[C@H](CO)[C@H](O)c1ccc([N+](=O)[O-])cc1)C(Cl)Cl [CHLORAMPHENICOL] | 64 µg/mL (≈ 198 µM) | 64 µg/mL (≈ 198 µM) | 64 µg/mL (≈ 198 µM) | 64 µg/mL (≈ 198 µM) | 128 µg/mL (≈ 396 µM) | 128 µg/mL (≈ 396 µM) | 64 µg/mL (≈ 198 µM) |
